Data reported in ChEMBL document CHEMBL1154198, “Chemical genetics of Plasmodium falciparum” (Nature, 2010).

How the values were obtained:
[1] = test system: Plasmodium falciparum; assay: ST_JUDE: Cytotoxicity against Plasmodium falciparum Dd2; format: functional, organism-based
[2] = test system: Trypanosoma brucei; assay: ST_JUDE: Cytotoxicity using luciferase to measure ATP as an indicator of the viability of Trypanosoma brucei; format: functional, organism-based
[3] = test system: Plasmodium falciparum; assay: ST_JUDE: Cytotoxicity against Plasmodium falciparum W2; format: functional, organism-based
[4] = test system: Plasmodium falciparum; assay: ST_JUDE: Cytotoxicity against Plasmodium falciparum 3D7; format: functional, organism-based
Summary of the method: (§1)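 Asexual P. falciparum grown in human erythrocytes, exposed to compounds for 72 h, and growth read as the DNA quantity in treated versus control cultures. Dose-response run at 12 concentrations from 10 μM to 5 nM.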

[5] = test system: Plasmodium falciparum; assay: ST_JUDE: Cytotoxicity against Plasmodium falciparum V1/S; format: functional, organism-based
[6] = ST_JUDE: Cytotoxicity using luciferase to measure ATP as an indicator of the viability of human foreskin fibroblast cells (BJ); format: toxicity, cell-based
[7] = test system: Plasmodium falciparum; assay: ST_JUDE: Cytotoxicity against Plasmodium falciparum D10 transfected with yeast DHOD; format: functional, organism-based
[8] = ST_JUDE: Cytotoxicity using luciferase to measure ATP as an indicator of the viability of human Burkitt''s lymphoma lymphoblast cells (Raji); format: toxicity, cell-based
[9] = test system: Leishmania major; assay: ST_JUDE: Cytotoxicity using Alamar Blue to measure viability of Leishmania major; format: functional, organism-based
Summary of the method: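 L. major promastigotes; drug susceptibility read with Alamar Blue.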

[10] = test system: Plasmodium falciparum; assay: ST_JUDE: Plasmodium falciparum K1 EC50 (uM) as measured by SYBR green dye; format: functional, organism-based
[11] = ST_JUDE: Cytotoxicity using luciferase to measure ATP as an indicator of the viability of human epithelial hepatocellular carcinoma cells (HepG2); format: toxicity, cell-based
[12] = test system: Plasmodium falciparum; assay: ST_JUDE: Cytotoxicity against Plasmodium falciparum SB-A6; format: functional, organism-based
[13] = ST_JUDE: Cytotoxicity using luciferase to measure ATP as an indicator of the viability of human epithelial embryonic kidney cells (HEK293); format: toxicity, cell-based
[14] = test system: Toxoplasma gondii; assay: ST_JUDE: Growth inhibition of to Toxoplasma gondii, in human U-2OS cells, as measured by luciferase.; format: functional, organism-based; settings: RH, U2OS
Summary of the method: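 T. gondii parasites engineered to express luciferase; drug sensitivity read by luminescence.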

[15] = test system: Plasmodium falciparum; assay: ST_JUDE: Plasmodium falciparum 3D7 EC50 (uM) as measured by SYBR green dye; format: functional, organism-based
[16] = test system: Plasmodium falciparum; assay: ST_JUDE: Cytotoxicity against Plasmodium falciparum K1; format: functional, organism-based; summary of the method: as §1

EC50 [10] [nM]	EC50 [15] [nM]	SMILES	EC50 [1] [nM]	EC50 [2] [nM]	EC50 [3] [nM]	EC50 [4] [nM]	EC50 [5] [nM]	EC50 [6] [nM]	EC50 [7] [nM]	EC50 [8] [nM]	EC50 [9] [nM]	EC50 [11] [nM]	EC50 [12] [nM]	EC50 [13] [nM]	EC50 [14] [nM]	EC50 [16] [nM]
1500	1090	CN(C)c1cc[n+](CC(=O)c2ccc(Br)cc2)cc1	1030	> 29600	> 7920	1610	> 7920	> 30800	4300	> 30800	> 13200	> 30800	> 7920	> 30800	> 16900	2610
26.1	28.6	CCN(CC)Cc1cc(Nc2ccnc3cc(Cl)ccc23)ccc1O	74.4	> 38600	12	44.3	45	> 40200	49.9	> 40200	> 17200	> 40200	32.5	> 40200	> 22100	42.6
216	545	COc1ccc(Nc2cc(C)c3ccc(O)cc3n2)cc1	709	> 45400	284	688	307	> 47400	1070	> 47400	> 20300	43000	1230	> 47400	25400	241
224	720	CC(C)c1ccccc1Oc1c(C(F)(F)F)oc2c(CN3CCN(C)CC3)c(O)ccc2c1=O	1810	> 20100	252	184	178	> 21000	231	> 21000	326	> 21000	334	> 21000	> 11500	158
551	717	COCCO/C(O)=C1\C(C)=NC2=C(C(=O)CC(c3ccc(OC)c(OC)c3)C2)C1c1ccccc1F (stereo not drawn)	970	> 38300	1350	498	406	> 39900	553	> 39900	> 17100	> 39900	313	> 39900	> 21900	314
390	1040	CCCCn1c(=N)n(CC(O)c2ccc(Br)cc2)c2ccccc21 (stereo not drawn)	869	6220	638	2000	1110	> 43400	5620	32900	> 18600	18900	2620	> 43400	> 23800	1360
804	858	CCOC(=O)c1cnc2c(OC)cccc2c1Nc1ccc(OC)c(OC)c1	676	> 43200	2700	476	865	> 45100	> 11600	> 45100	> 19300	> 45100	> 11600	> 45100	> 24700	651

SMILES	EC50 [10] [nM]	EC50 [15] [nM]	EC50 [1] [nM]	EC50 [2] [nM]	EC50 [3] [nM]	EC50 [4] [nM]	EC50 [5] [nM]	EC50 [6] [nM]	EC50 [7] [nM]	EC50 [8] [nM]	EC50 [9] [nM]	EC50 [11] [nM]	EC50 [12] [nM]	EC50 [13] [nM]	EC50 [14] [nM]	EC50 [16] [nM]
Oc1ccc(C2NCc3ccccc3-n3cccc32)cc1Cl (stereo not drawn)	357	1250	1380	> 44100	1090	1490	360	> 46000	1770	> 46000	> 19700	> 46000	2350	> 46000	> 25200	395
